The record followed here is ChEMBL document CHEMBL3734666, “Lipophilic vancomycin aglycon dimer with high activity against vancomycin-resistant bacteria” (2015).

Experiment [1] has as its system Staphylococcus aureus. Nature of the experiment: Antibacterial activity against vancomycin-intermediate-resistant Staphylococcus aureus […] after 24 hrs by broth micro dilution assay. Format: functional. The essentials: (§1)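 MIC read against vancomycin-sensitive staphylococci (MSSA, MRSA) and enterococci (VSE), plus vancomycin-resistant staphylococci (VISA) and enterococci (VRE).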

Experiment [2] has as its system Staphylococcus aureus. Nature of the experiment: Antibacterial activity against methicillin-sensitive Staphylococcus aureus after 24 hrs by broth micro dilution assay. Format: functional. The essentials: as §1
For experiment [3], the system named is Enterococcus faecium. Kind of experiment: Antibacterial activity against vancomycin-resistant Enterococcus faecium ATCC 51559 after 24 hrs by broth micro dilution assay. The experiment is classed as functional. The following applies: ATCC 51559, 24 h. The essentials: as §1
In experiment [4] the test system is Staphylococcus aureus. Kind of experiment: Antibacterial activity against methicillin-resistant Staphylococcus aureus ATCC 33591 after 24 hrs by broth micro dilution assay. The following applies: ATCC 33591, 24 h. The experiment is classed as functional. The essentials: as §1
For experiment [5], the system named is Enterococcus faecium. Nature of the experiment: Antibacterial activity against vancomycin-sensitive Enterococcus faecium after 24 hrs by broth micro dilution assay. Format: functional.
Experiment [6] relates to Staphylococcus aureus. Nature of the experiment: Bactericidal activity against methicillin-resistant Staphylococcus aureus ATCC 33591 assessed as reduction in bacterial burden at 4 uM measured within 3 hrs by time-kill assay. Format: functional. The essentials:
(§2)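 Time-kill assay on MRSA starting near 8log₁₀ CFU/mL, with compound at 2 and 4 µM. Viable counts were taken over 24 h, including a 3 h point, with a detection limit of <50 CFU/mL.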

A short description of experiment [7]: Binding affinity to N,N'-diacetyl-Lys-D-Ala-D-Ala (unknown origin) by UV-difference spectroscopy. The essentials: (§3)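 Binding constants (Ka) measured by UV-difference spectroscopy with the model ligands N,N′-diacetyl-Lys-D-Ala-D-Ala (sensitive) and N,N′-diacetyl-Lys-D-Ala-D-Lac (resistant).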
Experiment [8] deals with Staphylococcus aureus. Kind of experiment: Bactericidal activity against methicillin-resistant Staphylococcus aureus ATCC 33591 assessed as reduction in bacterial burden at 4 uM measured within 24 hrs by time-kill assay. Format: functional, organism-based. The essentials:
as §2

Experiment [9] relates to Staphylococcus aureus. Kind of experiment: Antibacterial activity against methicillin-resistant Staphylococcus aureus ATCC 33591 infected in human whole blood assessed as bacterial burden at 2 uM after 3 hrs (reference value: 7.0 log10 CFU/ml). The experiment is classed as functional.
Experiment [10] can be described thus: Binding affinity to N,N'-diacetyl-Lys-D-Ala-D-Lac (unknown origin) by UV-difference spectroscopy. The essentials:
as §3

In experiment [11] the test system is Enterococcus faecium. Nature of the experiment: Inhibition of peptidoglycan biosynthesis in vancomycin-resistant Enterococcus faecium ATCC 51559 assessed as accumulation of UDP-MurNAc-pp at 5 uM after 60 mins by mass spectrometric analysis. Format: functional, organism-based.
The subject of experiment [12] is Staphylococcus aureus. Kind of experiment: Bacteriostatic activity against methicillin-resistant Staphylococcus aureus ATCC 33591 at 2 to 4 uM measured after 6 hrs. Format: functional, organism-based.
Experiment [13] deals with Staphylococcus aureus. Kind of experiment: Bacteriostatic activity against methicillin-resistant Staphylococcus aureus ATCC 33591 at 2 to 4 uM measured within 6 hrs. The experiment is classed as functional, organism-based.
In experiment [14] the test system is Staphylococcus aureus. Nature of the experiment: Antibacterial activity against methicillin-resistant Staphylococcus aureus ATCC 33591 infected in human whole blood assessed as bacterial burden at 4 uM after 3 hrs (reference value: 7.0 log10 CFU/ml). Format: functional.

Structures are written as SMILES. ≈ marks a conversion by molar mass, not a printed value. Calls of active or inactive are those of the source. The calls are words filed in the database; no cut-off is given here.

For `CN[C@H](CC(C)C)C(=O)N[C@@H]1C(=O)N[C@H](CC(N)=O)C(=O)N[C@@H]2C(=O)N[C@@H]3C(=O)N[C@@H](C(=O)N[C@H](C(=O)NCCC[N+](C)(C)CCCCCCCC[N+](C)(C)CCCNC(=O)[C@H]4NC(=O)[C@@H]5NC(=O)[C@@H](NC(=O)[C@H]6NC(=O)[C@@H](CC(N)=O)NC(=O)[C@@H](NC(=O)[C@@H](CC(C)C)NC)[C@@H](O)c7ccc(c(Cl)c7)Oc7cc6cc(c7O)Oc6ccc(cc6Cl)[C@@H]5O)c5ccc(O)c(c5)-c5c(O)cc(O)cc54)c4cc(O)cc(O)c4-c4cc3ccc4O)[C@@H](O)c3ccc(c(Cl)c3)Oc3cc2cc(c3O)Oc2ccc(cc2Cl)[C@@H]1O`, the MIC with Staphylococcus aureus [1] came to 0.1 µM; with Staphylococcus aureus [2], 0.2 µM; with Enterococcus faecium [3], 48 µM; with Staphylococcus aureus [4], 0.3 µM; against Enterococcus faecium [5], 0.05 µM.
For the compound `CCCCCCCCN(CCCNC(=O)[C@H]1NC(=O)[C@@H]2NC(=O)[C@@H](NC(=O)[C@H]3NC(=O)[C@@H](CC(N)=O)NC(=O)[C@@H](NC(=O)[C@@H](CC(C)C)NC)[C@@H](O)c4ccc(c(Cl)c4)Oc4cc3cc(c4O)Oc3ccc(cc3Cl)[C@@H]2O)c2ccc(O)c(c2)-c2c(O)cc(O)cc21)CCCNC(=O)[C@@H]1NC(=O)[C@H]2NC(=O)[C@H](NC(=O)[C@@H]3NC(=O)[C@H](CC(N)=O)NC(=O)[C@H](NC(=O)[C@@H](CC(C)C)NC)[C@H](O)c4ccc(c(Cl)c4)Oc4cc3cc(c4O)Oc3ccc(cc3Cl)[C@H]2O)c2ccc(O)c(c2)-c2c(O)cc(O)cc21`, the Activity in the experiment with Staphylococcus aureus [6] is on record as 3 log10CFU/ml; in the experiment on Staphylococcus aureus [9] it was 4.5 log10CFU/ml. Also, the MIC was determined as 0.6 µM (≈ 1.5 µg/mL) with Staphylococcus aureus [1]; 0.6 µM (≈ 1.5 µg/mL) against Staphylococcus aureus [2]; 2.5 µM (≈ 6.24 µg/mL) against Enterococcus faecium [3]; 0.6 µM (≈ 1.5 µg/mL) in the experiment with Staphylococcus aureus [4]; 0.5 µM (≈ 1.25 µg/mL) against Enterococcus faecium [5]. The Ka in experiment [7] is 1 ×10⁵ /M; in experiment [10] it was 5.7 ×10³ /M. Besides, the result in the experiment with Staphylococcus aureus [8] was Active. Also, in the experiment with Enterococcus faecium [11], the inhibition entry is “Active”.
As to `CN[C@H](CC(C)C)C(=O)N[C@H]1C(=O)N[C@@H](CC(N)=O)C(=O)N[C@H]2C(=O)N[C@H]3C(=O)N[C@H](C(=O)N[C@H](C(=O)NCCCCCCCCNC(=O)C(F)(F)F)c4cc(O)cc(O)c4-c4cc3ccc4O)[C@H](O)c3ccc(c(Cl)c3)Oc3cc2cc(c3O)Oc2ccc(cc2Cl)[C@H]1O`, the MIC turned out to be 0.6 µM (≈ 0.82 µg/mL) in the experiment on Staphylococcus aureus [1]; 1 µM (≈ 1.37 µg/mL) against Staphylococcus aureus [2]; 30.5 µM (≈ 41.7 µg/mL) against Enterococcus faecium [3]; 2 µM (≈ 2.73 µg/mL) in the experiment on Staphylococcus aureus [4]; 0.6 µM (≈ 0.82 µg/mL) in the experiment with Enterococcus faecium [5].
On to `CN[C@@H](CC(C)C)C(=O)N[C@H]1C(=O)N[C@@H](CC(N)=O)C(=O)N[C@H]2C(=O)N[C@H]3C(=O)N[C@H](C(=O)N[C@@H](C(=O)O)c4cc(O)cc(O)c4-c4cc3ccc4O)[C@H](O)c3ccc(c(Cl)c3)Oc3cc2cc(c3O[C@H]2O[C@@H](CO)[C@H](O)[C@@H](O)[C@@H]2O[C@@H]2C[C@@](C)(N)[C@@H](O)[C@@H](C)O2)Oc2ccc(cc2Cl)[C@H]1O`, for which, in the experiment with Staphylococcus aureus [12], the outcome was inactive. The result with Staphylococcus aureus [13] was Active. Also, the MIC in the experiment on Staphylococcus aureus [1] was determined as 13 µM (≈ 18.8 µg/mL); in the experiment on Staphylococcus aureus [2], 0.6 µM (≈ 0.87 µg/mL); with Enterococcus faecium [3] it was 750 µM (≈ 1090 µg/mL); against Staphylococcus aureus [4] it was 0.7 µM (≈ 1.01 µg/mL); against Enterococcus faecium [5], 0.6 µM (≈ 0.87 µg/mL). The Ka in [7] worked out at 1 ×10⁵ /M; in [10] it was 5 ×10² /M. Besides, the Activity in the experiment with Staphylococcus aureus [14] is recorded as 1 log10CFU/ml.
On to `CN[C@H](CC(C)C)C(=O)N[C@H]1C(=O)N[C@@H](CC(N)=O)C(=O)N[C@H]2C(=O)N[C@H]3C(=O)N[C@H](C(=O)N[C@H](C(=O)NCCC[N+](C)(C)CCCCCCCC[N+](C)(C)CCCNC(=O)C(F)(F)F)c4cc(O)cc(O)c4-c4cc3ccc4O)[C@H](O)c3ccc(c(Cl)c3)Oc3cc2cc(c3O)Oc2ccc(cc2Cl)[C@H]1O`, for which the MIC is 0.5 µM in the experiment on Staphylococcus aureus [1]; 1 µM with Staphylococcus aureus [2]; above 100 µM with Enterococcus faecium [3]; 1 µM against Staphylococcus aureus [4]; 0.2 µM against Enterococcus faecium [5].
With `CN[C@H](CC(C)C)C(=O)N[C@@H]1C(=O)N[C@H](CC(N)=O)C(=O)N[C@@H]2C(=O)N[C@@H]3C(=O)N[C@@H](C(=O)N[C@H](C(=O)NCCCCCCCCNC(=O)[C@H]4NC(=O)[C@@H]5NC(=O)[C@@H](NC(=O)[C@H]6NC(=O)[C@@H](CC(N)=O)NC(=O)[C@@H](NC(=O)[C@@H](CC(C)C)NC)[C@@H](O)c7ccc(c(Cl)c7)Oc7cc6cc(c7O)Oc6ccc(cc6Cl)[C@@H]5O)c5ccc(O)c(c5)-c5c(O)cc(O)cc54)c4cc(O)cc(O)c4-c4cc3ccc4O)[C@@H](O)c3ccc(c(Cl)c3)Oc3cc2cc(c3O)Oc2ccc(cc2Cl)[C@@H]1O`, the MIC in the experiment with Staphylococcus aureus [1] was 0.2 µM (≈ 0.479 µg/mL); against Staphylococcus aureus [2] it was 0.8 µM (≈ 1.92 µg/mL); against Enterococcus faecium [3] it was 25.8 µM (≈ 61.8 µg/mL); with Staphylococcus aureus [4], 0.6 µM (≈ 1.44 µg/mL); with Enterococcus faecium [5], 0.6 µM (≈ 1.44 µg/mL).
Regarding `CCCCCCCCN(CCCNC(=O)[C@H]1NC(=O)[C@H]2NC(=O)[C@H](NC(=O)[C@@H]3NC(=O)[C@H](CC(N)=O)NC(=O)[C@H](NC(=O)[C@@H](CC(C)C)NC)[C@H](O)c4ccc(c(Cl)c4)Oc4cc3cc(c4O)Oc3ccc(cc3Cl)[C@H]2O)c2ccc(O)c(c2)-c2c(O)cc(O)cc21)CCCNC(=O)C(F)(F)F`, the minimal inhibitory concentration (MIC) with Staphylococcus aureus [1] was determined as 0.8 µM (≈ 1.17 µg/mL); in the experiment with Staphylococcus aureus [2] it was 0.8 µM (≈ 1.17 µg/mL); in the experiment with Enterococcus faecium [3], 6.5 µM (≈ 9.52 µg/mL); against Staphylococcus aureus [4], 1 µM (≈ 1.47 µg/mL); with Enterococcus faecium [5], 0.4 µM (≈ 0.586 µg/mL).
Consider `CN[C@H](CC(C)C)C(=O)N[C@H]1C(=O)N[C@@H](CC(N)=O)C(=O)N[C@H]2C(=O)N[C@H]3C(=O)N[C@H](C(=O)N[C@H](C(=O)O)c4cc(O)cc(O)c4-c4cc3ccc4O)[C@H](O)c3ccc(c(Cl)c3)Oc3cc2cc(c3O)Oc2ccc(cc2Cl)[C@H]1O` [VANCOMYCIN AGLYCON], for which the MIC is 4 µM (≈ 4.58 µg/mL) against Staphylococcus aureus [1]; 1 µM (≈ 1.14 µg/mL) in the experiment on Staphylococcus aureus [2]; above 100 µM against Enterococcus faecium [3]; 1 µM (≈ 1.14 µg/mL) in the experiment on Staphylococcus aureus [4]; 1.8 µM (≈ 2.06 µg/mL) against Enterococcus faecium [5].

One may read the MIC as the lowest concentration found to suppress growth. High values mean weaker potency, low ones greater potency.
